Twelve compounds from ChEMBL document CHEMBL1124070, “Potential anticancer agents: 5-(N-substituted-aminocarbonyl)- and 5-(N-substituted-aminothiocarbonyl)-5,6,7,8-tetrahydrofolic acids” (J Med Chem, 1988) can be followed below.

Assay [1] concerns HEp-2. The assay can be described thus: Effective dose required to inhibit colony formation of H.Ep-2 cells. Format: functional. Particulars: Homo sapiens, read-out: ED50 (the source's name). In short, it runs like this: (§1)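 Colony-forming viability assay in H.Ep.-2 cells. The ED50 is the concentration that inhibits colony formation by 50%.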
For assay [2], the system named is P388. Put plainly: Compound was tested for cytotoxicity against P388 cells; IA=Inactive. The format is functional, cell-based. Conditions: Mus musculus.
Assay [3] concerns HEp-2. Put plainly: Dose of compound required to inhibit colony formation of H.Ep-2 cells. The format is functional, cell-based. Particulars: Homo sapiens. In short, it runs like this:
as §1

A short description of assay [4]: Compound was tested for activity against 10 isolated folate-utilizing enzymes; IA=Inactive.
Assay [5] has as its system L1210. The assay can be described thus: Compound was tested for activity against L1210 cells in mice; IA=Inactive. Format: functional, cell-based. Conditions: Mus musculus.

SMILES strings stand for the structures. pEC50, pIC50: −log10 of the molar value. The source made the active and inactive calls. No cut-off for these calls is given here.

Regarding `CCOC(=O)CCCCCCCNC(=O)N1c2c(O)nc(N)nc2NCC1CNc1ccc(C(=O)NC(CCC(=O)O)C(=O)O)cc1` (stereo not given), the pEC50 in assay [1] is 4.62.
For `CCOC(=O)CCCCCCNC(=O)N1c2c(O)nc(N)nc2NCC1CNc1ccc(C(=O)NC(CCC(=O)O)C(=O)O)cc1` (stereo not given), the Cytotoxicity result in assay [2] was “inactive”. For the same compound, the pEC50 in assay [1] was 5.40.
`CCOC(=O)CCCCC/N=C(\S)N1c2c(O)nc(N)nc2NCC1CNc1ccc(C(=O)NC(CCC(=O)O)C(=O)O)cc1` (stereo not given) showed a pIC50 in assay [3] of less than 4.60.
On the same count and under the same terms, to `CCOC(=O)CCCCCCC/N=C(\S)N1c2c(O)nc(N)nc2NCC1CNc1ccc(C(=O)NC(CCC(=O)O)C(=O)O)cc1` (stereo not given) belongs less than 4.60.
Turning to `CCOC(=O)CCCCCCCCNC(=O)N1c2c(O)nc(N)nc2NCC1CNc1ccc(C(=O)NC(CCC(=O)O)C(=O)O)cc1` (stereo not given), in assay [2], the Cytotoxicity result was “inactive”. The pEC50 in assay [1] was 4.46.
With `NC(=O)N1c2c(O)nc(N)nc2NCC1CNc1ccc(C(=O)NC(CCC(=O)O)C(=O)O)cc1` (stereo not given), the result in assay [4] was inactive. The Cytotoxicity result in assay [5] is “inactive”.
For `CC/N=C(\S)N1c2c(O)nc(N)nc2NCC1CNc1ccc(C(=O)NC(CCC(=O)O)C(=O)O)cc1` (stereo not given), the outcome in assay [4] was inactive. Also, the Cytotoxicity result in assay [5] is “inactive”.
In turn, `CCOC(=O)CCCCCC/N=C(\S)N1c2c(O)nc(N)nc2NCC1CNc1ccc(C(=O)NC(CCC(=O)O)C(=O)O)cc1` (stereo not given) showed a pIC50 in assay [3] of less than 4.60.
For the compound `Nc1nc(O)c2c(n1)NCC(CNc1ccc(C(=O)NC(CCC(=O)O)C(=O)O)cc1)N2/C(S)=N/c1ccccc1` (stereo not given), the outcome in assay [4] was inactive. In assay [5], the Cytotoxicity result is “inactive”.
In the case of `Nc1nc(O)c2c(n1)NCC(CNc1ccc(C(=O)NC(CCC(=O)O)C(=O)O)cc1)N2C(=O)NCCCl` (stereo not given), the result in assay [4] was inactive. Further, the Cytotoxicity result in assay [5] was “inactive”.
In the case of `CCOC(=O)CCCCCNC(=O)N1c2c(O)nc(N)nc2NCC1CNc1ccc(C(=O)NC(CCC(=O)O)C(=O)O)cc1` (stereo not given), the Cytotoxicity entry in assay [2] is “inactive”. Further, the pEC50 in assay [1] is 4.89.
`CCOC(=O)CCCCCCCC/N=C(\S)N1c2c(O)nc(N)nc2NCC1CNc1ccc(C(=O)NC(CCC(=O)O)C(=O)O)cc1` (stereo not given): the Cytotoxicity entry in assay [2] was “inactive”. The pIC50 in assay [3] was less than 4.60.

As usually defined, the pIC50 is the IC50 on a negative log10 scale, so that one unit is a factor of ten. Low values mean a large IC50, high ones a small IC50.
